Measurements of several laboratories.
Compare with care: the assays were run in different laboratories.
Observed: cell growth or viability

SMILES	cell line	method	tested at	time	endpoint	value
O=C(Nc1ccc(-c2cn(Cc3ccc(Cl)cc3)nn2)cc1)Nc1ccccc1Br	A549	CCK-8	20 µM	72 h	viability	102%
CN(C)CCNC(=O)c1ccc(-c2nc3ccc4[nH]ncc4c3c3c2CCCCC3)c(F)c1	EOL1	–	–	72 h	GI50	0.052 µM
O=C(Nc1cccc(-c2cn(Cc3ccc(Br)cc3)nn2)c1)Nc1ccccc1Br	A549	CCK-8	20 µM	72 h	viability	130%
Nc1nc2ccc(-c3c/c(=N\c4ccccc4NC(=O)CCN4CCOCC4)c4ccccc4o3)cc2o1	A549	CCK-8	1 µM	–	inhibition	16.4%
COc1ccc(NC(=O)Nc2cccc(-c3cn(Cc4ccccc4C)nn3)c2)cc1	A549	CCK-8	20 µM	72 h	viability	137%
CC(C)(C)[C@H](N)C(=O)Nc1ccccc1/N=c1\cc(-c2ccc3c(c2)OCCO3)oc2cc(F)ccc12	A549	CCK-8	1 µM	–	inhibition	-4.38%
COc1ccc(NC(=O)Nc2cccc(-c3cn(Cc4ccc(Br)cc4)nn3)c2)cc1	A549	CCK-8	20 µM	72 h	viability	152%
CCC/C(=C\C1=C(OC)C(=O)c2ccccc2C1=O)C(=O)N(CC)CC	HUVEC	resazurin	–	48 h	GI50	2.7 µM
COc1ccc(NC(=O)Nc2ccc(-c3cn(Cc4ccc(Br)cc4)nn3)cc2)cc1	A549	CCK-8	20 µM	72 h	viability	102%
O=C(NCc1cn(Cc2ccc(Cl)cc2)nn1)Nc1ccccc1Br	A549	CCK-8	20 µM	72 h	viability	86.4%
Cc1n[nH]c2ccc3nc(-c4ccc(C(=O)NCCN(C)C)cc4F)c4c(c3c12)CCCCC4	EOL1	–	–	72 h	GI50	0.072 µM
CCCCCCCCCCCCCCCCCCOc1cccc(CC(=O)OCC[N+]2(C)CCCCC2)c1	NCI-H522	SRB	10 µM	–	inhibition	28.5%
NCCC(=O)Nc1ccccc1/N=c1\cc(-c2ccc3nc(N)oc3c2)oc2ccccc12	A549	CCK-8	1 µM	–	inhibition	18.6%
O=c1[nH]cc(F)c(=O)[nH]1	PC-3	MTT	100 µM	48 h	cell death	10.7%
C=C(NC(=O)C(=C)NC(=O)c1csc(C2=N[C@@H]3c4csc(n4)[C@H]4NC(=O)c5csc(n5)[C@H]([C@](C)(O)[C@@H](C)O)NC(=O)[C@H]5CSC(=N5)/C(=C/C)NC(=O)[C@H]([C@@H](C)O)NC(=O)c5csc(n5)[C@]3(CC2)NC(=O)[C@H](C)NC(=O)C(=C)NC(=O)[C@H](C)NC(=O)[C@H]([C@@H](C)CC)N[C@@H]2C=Cc3c([C@H](C)O)cc(nc3[C@H]2O)C(=O)O[C@@H]4C)n1)C(N)=O	U-251	–	–	–	EC50	0.9 µM
Cc1ccccc1Cn1cc(-c2cccc(NC(=O)Nc3ccc(F)cc3)c2)nn1	A549	CCK-8	20 µM	72 h	viability	114%
O=C(Nc1ccc(Cl)cc1)Nc1cccc(-c2cn(Cc3ccc(Cl)cc3)nn2)c1	A549	CCK-8	20 µM	72 h	viability	121%
CCCCCCCCCCCCCCCCCCOc1ccc(CC(=O)OCC[N+]2(C)CCOCC2)cc1	NCI-H522	SRB	10 µM	–	inhibition	5.79%

SMILES	cell line	method	tested at	time	endpoint	value
NCCC(=O)Nc1ccccc1/N=c1\cc(-c2ccc3c(c2)OCO3)oc2ccccc12	A549	CCK-8	1 µM	–	inhibition	3.27%
C[C@H](Nc1ccc2c(c1)OCCn1cc(N3C(=O)OC[C@H]3C(F)F)nc1-2)C(N)=O	NCI-H1048	ATP luminescence	–	5 days	EC50	0.0003 µM
Cc1nc(Nc2ncc(C(=O)Nc3c(C)cccc3Cl)s2)cc(N2CC[C@H](O)C2)n1	WSU-NHL	ATP luminescence	10 µM	72 h	inhibition	91%
CNCCC(=O)Nc1ccccc1/N=c1\cc(-c2ccc3nc(N)oc3c2)oc2ccccc12	A549	CCK-8	1 µM	–	inhibition	7.88%
Cc1n[nH]c2ccc3nc(-c4ccc(C(=O)NCCN(C)C)cc4)c4c(c3c12)CCCC4	EOL1	–	–	72 h	GI50	0.037 µM
COc1cc(C=NNC(=O)c2nc3ccccc3s2)ccc1O	PC-3	MTT	100 µM	48 h	cell death	29.4%
CCCCCCCCCCCCCCCCCCOc1cccc(CC(=O)OCC[N+](CC)(CC)CC)c1	NCI-H522	SRB	10 µM	–	inhibition	61.5%
Nc1ccccc1/N=c1\cc(-c2ccc3c(c2)OCO3)oc2ccccc12	A549	CCK-8	1 µM	–	inhibition	11.1%
CCCCCCCCCCCCCCCCCCOc1ccccc1CC(=O)OCC[N+]1(C)CCOCC1	NCI-H522	SRB	10 µM	–	inhibition	60.1%
NCCC(=O)Nc1ccccc1/N=c1\cc(-c2ccc3nc(N)oc3c2)oc2ccc(F)cc12	A549	CCK-8	1 µM	–	inhibition	42.4%
CCCCCCCCCCCCCCCCCCOc1cccc(CC(=O)OCC[N+]2(C)CCOCC2)c1	NCI-H522	SRB	10 µM	–	inhibition	16.9%
COc1ccc2/c(=N/c3ccccc3NC(=O)[C@H](C)N)cc(-c3ccc4c(c3)OCCO4)oc2c1	A549	CCK-8	1 µM	–	inhibition	-2.21%
CCCCCCCCCCCCCCCCCCOc1ccccc1CC(=O)OCCC[N+](C)(C)C	NCI-H522	SRB	10 µM	–	inhibition	63.7%
COc1ccc(C=NNC(=O)c2nc3ccccc3s2)cc1O	PC-3	MTT	100 µM	48 h	cell death	25.1%
CCCCCCCCCCCCCCCCCCOc1ccc(CC(=O)OCCC[N+](C)(C)C)cc1	NCI-H522	SRB	10 µM	–	inhibition	21.6%
CN(C)CCNC(=O)c1ccc(-c2nc3ccc4[nH]ncc4c3c3c2CCCC3)cc1	EOL1	–	–	72 h	GI50	0.149 µM
CCCCCCCCCCCCCCCCCCOc1cccc(CC(=O)OCC[N+]2(C)CCCC2)c1	NCI-H522	SRB	10 µM	–	inhibition	36.6%
Cc1n[nH]c2ccc3nc(-c4ccc(C(=O)NCCN(C)C)cc4F)c4c(c3c12)CCCC4	EOL1	–	–	72 h	GI50	0.089 µM
